In ChEMBL document CHEMBL4190269, “Design, synthesis and biological evaluation of novel 6-substituted pyrrolo [3,2-d] pyrimidine analogues as antifolate antitumor agents” (2017):
Calls of active or inactive are those of the source. No cut-off for these calls is given here.

Tests used:
[1] = tested on: A549; assay: Antiproliferative activity against human A549 cells after 48 hrs by MTS assay; format: functional; details: A549, 48 h
How it was run: (§1)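 Cells in RPMI-1640 or DMEM with 10% FBS, 37 °C, 5% CO2. Exponentially growing cells seeded at 5 × 10^3 per well and grown 12 h. Compounds added at 10 nM to 100 μM for 48 h. MTS reagent added for 3 h, then OD read at 490 nm. 0.1% DMSO as control. Mean viability from three independent experiments.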

[2] = tested on: HT-29; assay: Antiproliferative activity against human HT-29 cells after 48 hrs by MTS assay; format: functional; details: HT-29, 48 h; how it was run: as §1
[3] = tested on: NCI-H1299; assay: Antiproliferative activity against human NCI-H1299 cells after 48 hrs by MTS assay; format: functional; details: NCI-H1299, 48 h; how it was run: as §1
[4] = tested on: HL-60; assay: Antiproliferative activity against human HL60 cells after 48 hrs by MTS assay; format: functional; details: HL-60, 48 h; how it was run: as §1
[5] = tested on: HCT-116; assay: Antiproliferative activity against human HCT116 cells after 48 hrs by MTS assay; format: functional; details: HCT-116, 48 h
[6] = tested on: HeLa; assay: Antiproliferative activity against human HeLa cells after 48 hrs by MTS assay; format: functional; how it was run: as §1
[7] = tested on: A549; assay: Cell cycle arrest in human A549 cells assessed as accumulation at G1 phase at 1 uM after 72 hrs by propidium iodide staining based flow cytometry (reference value: 40.9%); format: functional
How it was run: (§2)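 A549 cells treated 72 h in RPMI1640 with 10% dFBS and 2 nM LCV. Washed twice in ice-cold PBS and fixed in 70% ethanol at 4 °C overnight. Stained ≥20 min at room temperature in the dark with 50 μg/mL PI and 100 μg/mL RNase. Phase percentages from 1 × 10^4 cells by flow cytometry. DMSO-treated cells as reference.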

[8] = tested on: A549; assay: Cell cycle arrest in human A549 cells assessed as accumulation at G2 phase at 1 uM after 72 hrs by propidium iodide staining based flow cytometry (reference value: 7.8%); format: functional; how it was run: as §2
[9] = tested on: A549; assay: Cell cycle arrest in human A549 cells assessed as accumulation at S phase at 1 uM after 72 hrs by propidium iodide staining based flow cytometry (reference value: 51.3%); format: functional; how it was run: as §2
[10] = tested on: A549; assay: Induction of apoptosis in human A549 cells assessed as early apoptotic cells at 1 uM after 72 hrs by Annexin V-FITC/propidium iodide staining based flow cytometry (reference value: 0.32%); format: functional
How it was run: (§3)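 A549 cells exposed 72 h in RPMI with 10% dFBS and 2 nM LCV, with an untreated control. Harvested by trypsinization and washed twice in cold PBS. Stained with annexin V-FITC/PI and ≥1 × 10^4 cells analyzed by flow cytometry. Quadrants: LR early apoptosis, UR late apoptosis/necrosis, UL dead, LL viable.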

[11] = tested on: HL-60; assay: Antiproliferative activity against human HL60 cells up to 1000 uM after 48 hrs in presence of excess of adenosine and AICA by MTS assay; format: functional, cell-based
[12] = tested on: A549; assay: Cell cycle arrest in human A549 cells assessed as accumulation at S phase at 10 uM after 72 hrs by propidium iodide staining based flow cytometry (reference value: 51.3%); format: functional; how it was run: as §2
[13] = tested on: A549; assay: Cell cycle arrest in human A549 cells assessed as accumulation at G1 phase at 10 uM after 72 hrs by propidium iodide staining based flow cytometry (reference value: 40.9%); format: functional; how it was run: as §2
[14] = tested on: A549; assay: Induction of apoptosis in human A549 cells assessed as necrotic cells at 1 uM after 72 hrs by Annexin V-FITC/propidium iodide staining based flow cytometry (reference value: 3.58%); format: functional; how it was run: as §3
[15] = biological target: T1, Dihydrofolate reductase (Homo sapiens) (UniProt P00374); assay: Inhibition of recombinant human DHFR at 1 to 10 uM using dihydrofolate as substrate in presence of NADPH by spectrophotometric method
T1 sequence (whole entry): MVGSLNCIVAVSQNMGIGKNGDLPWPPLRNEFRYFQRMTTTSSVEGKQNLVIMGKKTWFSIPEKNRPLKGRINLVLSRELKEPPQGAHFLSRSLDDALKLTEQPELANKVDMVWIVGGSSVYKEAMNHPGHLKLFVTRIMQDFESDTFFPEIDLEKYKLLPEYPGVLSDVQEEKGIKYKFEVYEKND
How it was run: (§4)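 Recombinant human DHFR assayed with 0.1 mM dihydrofolate, 0.3 mM NADPH and 100 mM KCl, pH 7.5, 32 °C. Reaction started by adding enzyme and followed as OD change at 340 nm. Percent inhibition recorded at 1, 10 and 100 μM.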

[16] = tested on: A549; assay: Induction of apoptosis in human A549 cells assessed as live cells at 1 uM after 72 hrs by Annexin V-FITC/propidium iodide staining based flow cytometry (reference value: 94.86%); format: functional; how it was run: as §3
[17] = tested on: A549; assay: Induction of apoptosis in human A549 cells assessed as live cells at 10 uM after 72 hrs by Annexin V-FITC/propidium iodide staining based flow cytometry (reference value: 94.86%); format: functional; how it was run: as §3
[18] = tested on: A549; assay: Induction of apoptosis in human A549 cells assessed as early apoptotic cells at 10 uM after 72 hrs by Annexin V-FITC/propidium iodide staining based flow cytometry (reference value: 0.32%); format: functional; how it was run: as §3
[19] = tested on: A549; assay: Induction of apoptosis in human A549 cells assessed as late apoptotic cells at 1 uM after 72 hrs by Annexin V-FITC/propidium iodide staining based flow cytometry (reference value: 1.24%); format: functional; how it was run: as §3
[20] = tested on: HL-60; assay: Antiproliferative activity against human HL60 cells up to 1000 uM after 48 hrs in presence of excess of thymidine by MTS assay; format: functional, cell-based
[21] = tested on: A549; assay: Inhibition of colony formation in human A549 cells at 20 uM treated for 48 hrs followed by compound washout measured after 8 days by Giemsa staining based assay; format: functional, cell-based
How it was run: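 About 100 A549 cells per well plated and kept 24 h in RPMI with 10% dFBS and 2 nM LCV at 37 °C, 5% CO2. Compound at 0-20 μM added for 48 h, then medium replaced with drug-free medium for 8 days. Colonies fixed in methanol 30 min, Giemsa-stained 30 min, then counted.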

[22] = biological target: T1, Dihydrofolate reductase (Homo sapiens); assay: Inhibition of recombinant human DHFR at 100 uM using dihydrofolate as substrate in presence of NADPH by spectrophotometric method relative to control; how it was run: as §4
[23] = tested on: A549; assay: Induction of apoptosis in human A549 cells assessed as late apoptotic cells at 10 uM after 72 hrs by Annexin V-FITC/propidium iodide staining based flow cytometry (reference value: 1.24%); format: functional; how it was run: as §3
[24] = tested on: A549; assay: Cell cycle arrest in human A549 cells assessed as accumulation at G2 phase at 10 uM after 72 hrs by propidium iodide staining based flow cytometry (reference value: 7.8%); format: functional; how it was run: as §2
[25] = tested on: A549; assay: Induction of apoptosis in human A549 cells assessed as necrotic cells at 10 uM after 72 hrs by Annexin V-FITC/propidium iodide staining based flow cytometry (reference value: 3.58%); format: functional; how it was run: as §3

SMILES	GI50 [1]	GI50 [2]	GI50 [3]	GI50 [4]	GI50 [5]	GI50 [6]	also measured
CN(Cc1cnc2nc(N)nc(N)c2n1)c1ccc(C(=O)N[C@@H](CCC(=O)O)C(=O)O)cc1 [METHOTREXATE]	0.014 µM	> 100 µM	0.072 µM	0.038 µM	0.13 µM	> 100 µM	Activity [7]: 62%; Activity [8]: 0%; Activity [9]: 38%
Nc1nc2cc(CCc3ccc(C(=O)N[C@@H](CCC(=O)O)C(=O)O)cc3)[nH]c2c(=O)[nH]1	0.73 µM	99.1 µM	1.72 µM	8.92 µM	54.6 µM	73.1 µM	Activity [10]: 0.39%; Activity [11]: Active; Activity [12]: 45.6%; Activity [13]: 35%; Activity [14]: 4.46%; inhibition [15]: Active; Activity [7]: 33.7%; Activity [16]: 94.08%; Activity [8]: 15%; Activity [17]: 88.02%; Activity [18]: 4.4%; Activity [9]: 51.3%; Activity [19]: 1.07%; Activity [20]: Active; inhibition [21]: Active; inhibition [22]: 66.7%; Activity [23]: 3.21%; Activity [24]: 19.4%; Activity [25]: 3.56%
C=CCn1c(CNc2ccc(C(=O)N[C@@H](CCC(=O)O)C(=O)O)cc2)cc2nc(N)[nH]c(=O)c21	57.3 µM	98.5 µM	68.4 µM	15.5 µM	> 100 µM	82.7 µM	
Cn1c(CNc2ccc(C(=O)N[C@@H](CCC(=O)O)C(=O)O)cc2)cc2nc(N)[nH]c(=O)c21	46 µM	> 100 µM	51.3 µM	13.5 µM	> 100 µM	94.4 µM	

Now from value to compound, other results behind:

GI50 [1]	GI50 [2]	GI50 [3]	GI50 [4]	GI50 [5]	GI50 [6]	SMILES	also measured
83 µM	> 100 µM	> 100 µM	40.1 µM	> 100 µM	> 100 µM	Nc1nc2c(Br)c(CNc3ccc(C(=O)N[C@@H](CCC(=O)O)C(=O)O)cc3)[nH]c2c(=O)[nH]1	
> 100 µM	> 100 µM	> 100 µM	> 100 µM	> 100 µM	> 100 µM	C#CCN(Cc1cc2nc(N)[nH]c(=O)c2[nH]1)c1ccc(C(=O)N[C@@H](CCC(=O)O)C(=O)O)cc1	
> 100 µM	> 100 µM	> 100 µM	> 100 µM	> 100 µM	> 100 µM	CN(Cc1cc2nc(N)[nH]c(=O)c2[nH]1)c1ccc(C(=O)N[C@@H](CCC(=O)O)C(=O)O)cc1	
79 µM	> 100 µM	73.1 µM	47.4 µM	> 100 µM	85.1 µM	Nc1nc2cc(CNc3ccc(C(=O)N[C@@H](CCC(=O)O)C(=O)O)cc3)[nH]c2c(=O)[nH]1	
> 100 µM	> 100 µM	> 100 µM	54.2 µM	> 100 µM	> 100 µM	Nc1nc2c(I)c(CNc3ccc(C(=O)N[C@@H](CCC(=O)O)C(=O)O)cc3)[nH]c2c(=O)[nH]1	
> 100 µM	> 100 µM	> 100 µM	> 100 µM	> 100 µM	> 100 µM	CCN(Cc1cc2nc(N)[nH]c(=O)c2[nH]1)c1ccc(C(=O)N[C@@H](CCC(=O)O)C(=O)O)cc1	
